The subject of data set [1] is Human immunodeficiency virus. The data set is described as follows: Inhibition of HIVgp41 activity assessed as fluorescence intensity at 800 uM by FRET assay relative to 40 uM bithionol.
Data set [2] is described as follows: Cytotoxicity against human HL2/3 cells at 100 uM. Format: cell-based. The settings on record: hl2/3, 100 µM. In a few lines:
(§1)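 TZM-bl target cells (2.5×10^4/well) were seeded; 24 h later HL2/3 effector cells (5.0×10^4/well, […]) were added together with compound diluted in DMSO to a final 100 µM. After 6 h, Tat-driven LTR-luciferase luminescence (fusion) and cell viability were read in a combined reporter/viability kit. Six replicates; ANOVA with Tukey post hoc test against untreated co-culture.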

Data set [3] in a line: Cytotoxicity against human TZM-bl cells at 100 uM. Format: cell-based. In a few lines:
as §1

A short description of data set [4]: Inhibition of HIVgp41 activity assessed as inhibition of TZM-bl and HL2/3 cell fusion after 6 hrs by luciferase reporter assay. Format: cell-based. The note with it: Human immunodeficiency virus 1, HL2/3, 6 h. A digest of the protocol:
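Dose-response runs of the TZM-bl/HL2/3 co-culture luciferase fusion assay over a range of concentrations. Viability signal was scaled to the maximal signal (fraction of maximal proliferation). Each well's fusion luminescence was divided by that fraction, background was subtracted, and values were normalized to fraction of maximal effect. IC50 was taken from curve fitting.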
(Reporter assays use an easily measured gene product as a stand-in for the process of interest.)

The next data set deals with HL2/3. The data set is described as follows: Inhibition of HIV gp41 activity assessed as inhibition of TZM-bl and HL2/3 cell fusion at 100 uM after 6 hrs by luciferase reporter assay. Format: cell-based. The settings on record: Human immunodeficiency virus. A digest of the protocol:
as §1

pIC50: −log10 of the molar value. The source made the active and inactive calls. The rule behind the calls is not given here.

Consider `COc1ccc(-c2cc(C(=O)NCc3ccc(Cl)cc3)n[nH]2)cc1S(=O)(=O)N1CCOCC1`, for which the result in data set [1] was inactive. The Activity entry in data set [2] and in data set [3] was “Non-toxic” each time. Also, the pIC50 in data set [4] was 4.23. For the same compound, the outcome in the data set on HL2/3 was Active.

In the case of `CCn1c(SCC(=O)N/N=C/c2cccc(Oc3ccccc3)c2)nnc1-c1ccc(OC)cc1`, in data set [1], the result was inactive. Also, the Activity entry in data set [2] and in data set [3] was “Non-toxic” each time. Moreover, in data set [4], the pIC50 is 4.25. Also, the outcome in the data set on HL2/3 was Active.

By pIC50 is commonly meant −log10 of the IC50, conventionally taken in molar units.
